FAK blocker – FAK kinase inhibitors, primary screen, biochemical; inhibition, %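 (tested at 7 µM)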; biochemical FAK kinase activity assay; actives 0.84% (n = 97,000); AID 727, 2007; in the data active = inhibition above about 19%;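 also: 0% = DMSO and 100% = reference compound high control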
Ecoli tolC – growth inhibitors of E. coli tolC mutant, primary screen, strain BW25113 ΔtolC::kan, 384-well. OD615. growth inhibition, % at 10 µM (by protocol). actives 2.2% (n = 65,000). AID 573, 2007;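 active = growth inhibition at or above a cutoff equal to the mean over every tested compound plus 3 SD, cut at about 60% in these data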;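 also: growth measured after 20 h incubation at 37 °C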
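Test system: E. coli BW25113 ΔtolC::kan bacteria | Medium: Kanamycin-containing LB broth (50 µg/mL) | Dosing: One dose of 10 µM final | Times: 20 h incubation with compound, 37 °C | Detection: Optical density read at 615 nm | Read-out basis: Percent growth inhibition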
PostGolgi yeast – phenotypic screen on post-Golgi transport, primary screen. inhibition, % at 10 µM. actives 0.9% (n = 98,000). post-Golgi transport phenotypic cell assay;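 also: yeast cells grown in 1536-well plates; yeast grown about 18 h at 30C before absorbance read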
PostGolgi ctrl – growth inhibition of yeast control strain, primary screen, counter-screen for post-Golgi transport modulator project. efflux-deficient yeast background strain, growth absorbance A615, 16 h. inhibition, % at 10 µM. actives 5% (n = 98,000)
Calb biofilm kill – clotrimazole potentiators killing Candida biofilms, primary screen, with clotrimazole, Alamar Blue; inhibition, % at 6 µM; actives 0.14% (n = 85,000); C. albicans biofilm + clotrimazole; AID 834, 2007;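 active = inhibition above 20%; inactive = inhibition below 20%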;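 also: preformed 24 hr biofilms exposed to compound for 48 hr; 0% = biofilm without compound and 100% = blank killed by clotrimazole plus chlorhexidine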
Pyk2 oligo antag – antagonists of Pyk2 self-association, primary screen, Q293 cells, FERM NanoBiT luminescence, HTS. Protein-tyrosine kinase 2-beta (Homo sapiens), Q14289. hits give low values. z-score (the deposit names both 25 µM and 10 µM). actives 0.83% (n = 99,000). AID 1347419, 2020;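 active = Z-score of -3 or lower, scaled per plate to the spread of control and sample wells; inactive = z-score above -3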;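 also: negative z-score means lost luminescence so less FERM oligomerization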
* = called active by the depositor; · = no result given. The list is not random: actives were taken first. Their share in the collection is about 6.9%. Rule as the data show it, unless noted: active = inhibition above about 30%; inactive = the rest.

SMILES | FAK blocker | Ecoli tolC | PostGolgi yeast | PostGolgi ctrl | Calb biofilm kill | Pyk2 oligo antag
CC(=O)Nc1ccc(NC(=O)COC(=O)c2ccc(C)s2)cc1 | -0.2 | · | 3.4 | 11.2 | 3.6 | 0.37
Cc1nc2cc(-c3cccc(Cl)c3)nn2c(N2CCN(C(=O)c3ccco3)CC2)c1C | · | 20.6 | · | · | -3.5 | ·
CCOC(=O)N1CCC(N2C(=O)c3ccccc3C2Nc2cccnc2)CC1 (stereo unspecified) | · | 1.2 | 3.7 | 13.3 | 5.6 | ·
Cn1c(SCC(=O)c2ccc(F)cc2)nnc1-c1cnccn1 | -1.6 | -11.7 | 5.5 | 39.0* | -0.9 | 0.39
c1cncc(-c2nnc3sc(-c4ccco4)nn23)c1 | -2.7 | 19.1 | 4.2 | -2.1 | -5.8 | -0.02
OCc1cn(-c2ccccc2)nc1-c1ccc2c(c1)OCCO2 | 0.6 | 25.2 | -6.8 | 13.0 | 3.6 | -0.68
COc1ccc(OC)c(C(C)NC=O)c1 (stereo unspecified) | 2.7 | -5.4 | 3.8 | 39.4* | 4.4 | 0.7
Cc1ccc2c(c1)c1c3n2CCCN(Cc2ccccc2)C3CCC1 (stereo unspecified) | -1.6 | · | 3.0 | 11.4 | -0.5 | 1.64
CCOC(=O)N1CCC(Nc2c(OCC)c(=O)c2=O)CC1 | -5.9 | -12.4 | 0.8 | 4.6 | 8.5 | ·
CN(C)c1nc(SCc2ccccc2Cl)nc2c1CCCC2 | -0.2 | · | 58.7* | 36.4* | · | -1.1
CCCC(=O)Nc1ccc2nc(SCC(=O)Nc3ccc(N4CCOCC4)c(Cl)c3)sc2c1 | -1.8 | · | -1.3 | -0.6 | · | -3.48*
COc1ccc(C2C=C(c3ccc(C)cc3)Nc3ncnn32)cc1 (stereo unspecified) | 3.4 | 6.0 | 0.6 | 6.9 | -5.6 | -1.04
OCCNc1ncnc2c1c(-c1ccccc1)c(-c1ccccc1)n2Cc1ccco1 | 2.4 | 5.1 | 26.7 | 33.1* | · | -3.29*
N#Cc1nc(COc2ccc(F)cc2)oc1N1CCN(Cc2ccccc2)CC1 | 0.9 | 65.1* | -6.6 | 27.0 | 0.4 | 1.55
CCCSC1=C(C#N)C(c2ccccc2C)CC(=O)N1 (stereo unspecified) | 6.8 | -3.4 | 0.2 | 10.8 | 6.2 | -0.17
Cc1ccc(C(=O)N2CCN(c3ccc([N+](=O)[O-])c(NCc4ccco4)c3)CC2)cc1 | -2.5 | · | -0.2 | 27.5 | · | -2.26
Cc1ccc(NC(=O)Nc2cccs2)cc1 | · | -3.0 | 2.5 | 37.9* | 4.0 | 0.73
O=C1COc2cccnc2N1 | 2.3 | -14.7 | -0.8 | 38.2* | 4.2 | -0.43
Cc1cc(/C=N/NC(=O)CC2(C)OCCO2)c(C)n1-c1cc(Cl)cc(Cl)c1 | 2.8 | · | · | · | -5.1 | 0.04
CCCCCOc1ccc(Cl)cc1CN1CCOCC1 | 1.1 | -1.8 | 57.6* | 25.9 | 7.4 | -0.23
Cc1nc(SCC(=O)Nc2ccc(F)cc2)c(C#N)c(C)c1CC(=O)c1ccc(Br)cc1 | -2.5 | · | -0.5 | -0.9 | · | 0.73
CC(C)c1ccc(OCC(=O)Nc2cccc3c2CCCC3)cc1 | -14.2 | · | -0.5 | -9.9 | · | 0.04
Cc1ccc(OCc2nc(C#N)c(NCc3ccco3)o2)cc1 | 0.2 | 25.9 | 1.2 | 26.9 | 5.2 | -0.32
CCCOc1c(OC)cccc1C1CC(=O)Nc2cc3c(cc21)OCCO3 (stereo unspecified) | 2.8 | 15.0 | -0.9 | 11.2 | 0.5 | 0.06
O=C(Nc1cccc2ccccc12)c1ccc(Cn2cc(Cl)cn2)cc1 | 2.9 | · | -18.9 | 38.5* | · | 0.85
CCOC(=O)C1(N(CC)CC)Sc2cc(C)ccc2NC1=O (stereo unspecified) | 1.2 | 72.3* | -6.7 | 18.2 | 4.2 | -1.86
CC(=O)N(C)C1(c2nnnn2CCOC(=O)Nc2ccc(Cl)cc2)CCCCC1 | -0.8 | -0.3 | 2.4 | 1.5 | 1.2 | 1.84

Screening results: PubChem, several laboratories
